Measurements published in ChEMBL document CHEMBL5154713, “Illuminating a Dark Kinase: Structure-Guided Design, Synthesis, and Evaluation of a Potent Nek1 Inhibitor and Its Effects on the Embryonic Zebrafish Pronephros” (J Med Chem, 2022).

Experiments:
[1] = biological target: RAC-alpha serine/threonine-protein kinase (Homo sapiens) (UniProt P31749); test: Inhibition of human full length Akt1 assessed as residual activity at 1 uM using GRPRTSSFAEGKK as substrate incubated for 40 mins in presence of [gamma 33P]-ATP based radiometric scintillation counting assay relative to control
RAC-alpha serine/threonine-protein kinase (Homo sapiens), sequence (P31749 whole entry): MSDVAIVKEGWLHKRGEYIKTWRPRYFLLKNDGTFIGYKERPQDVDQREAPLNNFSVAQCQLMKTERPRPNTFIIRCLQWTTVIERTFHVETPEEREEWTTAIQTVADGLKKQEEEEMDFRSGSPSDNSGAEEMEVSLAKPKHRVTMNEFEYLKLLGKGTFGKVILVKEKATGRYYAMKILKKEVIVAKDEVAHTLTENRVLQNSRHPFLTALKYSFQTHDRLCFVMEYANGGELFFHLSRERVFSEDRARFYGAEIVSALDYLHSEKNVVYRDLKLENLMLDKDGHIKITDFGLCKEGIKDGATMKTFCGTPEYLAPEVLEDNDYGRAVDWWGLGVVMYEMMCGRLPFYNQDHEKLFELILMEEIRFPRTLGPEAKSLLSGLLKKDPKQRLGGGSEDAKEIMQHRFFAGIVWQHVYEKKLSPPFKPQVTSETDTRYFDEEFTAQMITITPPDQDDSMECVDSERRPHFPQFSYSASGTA
How it was run: (§1)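 Commercial radiometric panel of 50 kinases. Each recombinant human kinase was tested at a single compound concentration of 1 μM. ATP was set within 15 μM of the apparent Km for ATP for each kinase. Residual activity is relative to control and is the mean of two independent experiments.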

[2] = biological target: Serine/threonine-protein kinase Chk1 (Homo sapiens) (UniProt O14757); test: Inhibition of human full length recombinant CHK1 assessed as residual activity at 1 uM using KKKVSRSGLYRSPSMPENLNRPR as substrate incubated for 40 mins in presence of [gamma 33P]-ATP by radiometric scintillation counting assay relative to control; how it was run: as §1
[3] = Toxicity in wild-type Zebrafish embryos assessed as effect on body curvature at 0.05 to 30 uM measured upto 120 hrs; parameters: species or system Danio rerio; conditions: in vivo, dose 0.05-30 µM
How it was run: (§2)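 Wild-type embryos, 15 per group with intact chorions, dosed at 6 hpf with 0.05–30 μM final concentrations in E3, diluted from a DMSO stock. Survival checked every 24 h by heartbeat over 120 h, and phenotypes assessed visually. At least triplicate, 5 replicates at 30 μM.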

[4] = biological target: Ephrin type-B receptor 4 (Homo sapiens) (UniProt P54760); test: Inhibition of recombinant human EphB4 (561 to end residues) assessed as residual activity at 1 uM using poly(Glu, Tyr) 4:1 as substrate at 40 mins in presence of [gamma-33ATP] by scintillation counting based radiometry assay relative to control; how it was run: as §1
Ephrin type-B receptor 4 (Homo sapiens), sequence (P54760 whole entry): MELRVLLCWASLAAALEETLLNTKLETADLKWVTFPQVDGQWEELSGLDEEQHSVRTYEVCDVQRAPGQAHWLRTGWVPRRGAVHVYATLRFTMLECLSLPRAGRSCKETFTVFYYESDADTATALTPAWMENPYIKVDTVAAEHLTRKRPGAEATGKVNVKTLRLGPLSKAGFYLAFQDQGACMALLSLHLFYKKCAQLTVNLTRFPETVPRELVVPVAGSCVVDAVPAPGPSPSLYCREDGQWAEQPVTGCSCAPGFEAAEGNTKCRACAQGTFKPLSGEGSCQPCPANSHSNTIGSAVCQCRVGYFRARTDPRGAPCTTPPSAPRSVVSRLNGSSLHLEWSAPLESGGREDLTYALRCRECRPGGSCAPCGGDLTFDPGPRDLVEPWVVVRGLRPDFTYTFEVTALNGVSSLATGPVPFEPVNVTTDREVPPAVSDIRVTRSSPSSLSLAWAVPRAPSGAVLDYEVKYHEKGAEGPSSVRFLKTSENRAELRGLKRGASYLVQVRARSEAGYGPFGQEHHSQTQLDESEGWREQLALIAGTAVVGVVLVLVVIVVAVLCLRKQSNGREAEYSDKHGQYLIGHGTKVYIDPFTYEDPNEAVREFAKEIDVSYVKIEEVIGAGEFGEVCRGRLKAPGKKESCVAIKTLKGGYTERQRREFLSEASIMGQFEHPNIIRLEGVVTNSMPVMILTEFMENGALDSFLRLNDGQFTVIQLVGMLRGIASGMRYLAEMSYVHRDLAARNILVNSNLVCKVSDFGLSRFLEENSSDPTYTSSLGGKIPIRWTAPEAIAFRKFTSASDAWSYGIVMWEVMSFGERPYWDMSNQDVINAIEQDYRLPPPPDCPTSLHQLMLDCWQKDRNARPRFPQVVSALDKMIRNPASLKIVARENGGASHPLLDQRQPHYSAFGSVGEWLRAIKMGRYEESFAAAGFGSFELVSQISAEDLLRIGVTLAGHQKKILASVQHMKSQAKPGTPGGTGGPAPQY

[5] = biological target: Serine/threonine-protein kinase Nek2 (Homo sapiens) (UniProt P51955); test: Inhibition of human full length recombinant NEK2 assessed as residual activity at 1 uM using poly(Glu, Tyr) 4:1 as substrate incubated for 40 mins in presence of [gamma 33P]-ATP by radiometric scintillation counting assay relative to control; how it was run: as §1
Serine/threonine-protein kinase Nek2 (Homo sapiens), sequence (P51955 whole entry, the tested form may be a part): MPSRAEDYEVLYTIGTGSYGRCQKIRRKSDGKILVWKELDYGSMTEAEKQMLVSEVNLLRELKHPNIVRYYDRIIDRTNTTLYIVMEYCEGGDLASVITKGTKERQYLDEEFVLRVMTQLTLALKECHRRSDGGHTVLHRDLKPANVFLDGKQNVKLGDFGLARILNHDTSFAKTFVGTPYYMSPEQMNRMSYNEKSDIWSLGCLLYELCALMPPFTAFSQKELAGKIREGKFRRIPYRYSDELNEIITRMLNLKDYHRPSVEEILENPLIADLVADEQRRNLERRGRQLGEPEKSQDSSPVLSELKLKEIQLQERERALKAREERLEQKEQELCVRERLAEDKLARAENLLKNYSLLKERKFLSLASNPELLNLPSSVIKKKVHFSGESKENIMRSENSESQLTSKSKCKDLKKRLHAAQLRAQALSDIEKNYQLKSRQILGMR

[6] = biological target: T1, Serine/threonine-protein kinase Nek1 (Homo sapiens) (UniProt Q96PY6); test: Inhibition of human recombinant NEK1 (1 to 505 residues) assessed as residual activity at 1 uM using RLGRDKYKTLRQIRQ as substrate incubated for 40 mins in presence of [gamma-33P]-ATP by radiometric scintillation counting assay relative to control
T1 sequence (whole entry): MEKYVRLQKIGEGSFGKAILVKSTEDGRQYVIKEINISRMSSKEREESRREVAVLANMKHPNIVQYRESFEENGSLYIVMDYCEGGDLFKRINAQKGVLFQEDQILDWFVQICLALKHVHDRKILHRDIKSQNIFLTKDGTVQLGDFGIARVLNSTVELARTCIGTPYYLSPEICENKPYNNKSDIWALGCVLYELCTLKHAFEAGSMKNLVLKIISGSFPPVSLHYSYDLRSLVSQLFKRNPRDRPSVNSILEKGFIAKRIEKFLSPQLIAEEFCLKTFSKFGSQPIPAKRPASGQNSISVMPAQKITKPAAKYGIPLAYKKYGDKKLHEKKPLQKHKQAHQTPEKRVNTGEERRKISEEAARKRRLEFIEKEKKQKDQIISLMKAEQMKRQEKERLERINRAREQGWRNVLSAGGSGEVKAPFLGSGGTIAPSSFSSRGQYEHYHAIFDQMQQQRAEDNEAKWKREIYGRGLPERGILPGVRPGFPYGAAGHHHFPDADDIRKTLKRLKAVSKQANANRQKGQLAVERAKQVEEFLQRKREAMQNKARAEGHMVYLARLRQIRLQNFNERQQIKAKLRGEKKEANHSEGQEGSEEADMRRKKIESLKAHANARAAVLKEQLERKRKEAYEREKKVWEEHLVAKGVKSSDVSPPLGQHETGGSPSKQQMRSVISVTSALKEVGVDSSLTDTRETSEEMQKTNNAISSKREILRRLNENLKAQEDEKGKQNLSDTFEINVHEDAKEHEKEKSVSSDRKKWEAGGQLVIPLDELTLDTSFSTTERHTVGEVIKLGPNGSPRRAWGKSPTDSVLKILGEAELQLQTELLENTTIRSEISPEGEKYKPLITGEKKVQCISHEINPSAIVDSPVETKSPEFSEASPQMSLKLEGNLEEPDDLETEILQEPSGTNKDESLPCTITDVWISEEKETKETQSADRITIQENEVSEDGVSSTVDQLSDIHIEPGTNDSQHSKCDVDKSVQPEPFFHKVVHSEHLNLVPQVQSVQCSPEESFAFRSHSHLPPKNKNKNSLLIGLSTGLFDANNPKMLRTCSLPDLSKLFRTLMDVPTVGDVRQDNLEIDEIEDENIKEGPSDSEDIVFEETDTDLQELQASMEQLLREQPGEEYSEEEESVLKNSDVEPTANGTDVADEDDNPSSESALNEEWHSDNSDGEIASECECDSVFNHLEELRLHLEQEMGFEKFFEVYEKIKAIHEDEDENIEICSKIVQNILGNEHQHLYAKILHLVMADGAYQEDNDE
How it was run: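 Eurofins KinaseProfiler radiometric panel, compound at 1 μM, ATP at 10 μM or within 15 μM of apparent Km. For Nek1 (1−505): 8 mM MOPS pH 7.0, 0.2 mM EDTA, 250 μM peptide, 10 mM Mg acetate, [γ-33P]-ATP, 40 min at room temperature. Stopped with 0.5% phosphoric acid, filtermat spotting, scintillation counting. Mean of two independent experiments.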

[7] = biological target: Inhibitor of nuclear factor kappa-B kinase subunit alpha (Homo sapiens) (UniProt O15111); test: Inhibition of human full length recombinant IKKalpha assessed as residual activity at 1 uM using peptide as substrate incubated for 40 mins in presence of [gamma 33P]-ATP by radiometric scintillation counting assay relative to control; how it was run: as §1
Inhibitor of nuclear factor kappa-B kinase subunit alpha (Homo sapiens), sequence (O15111 whole entry): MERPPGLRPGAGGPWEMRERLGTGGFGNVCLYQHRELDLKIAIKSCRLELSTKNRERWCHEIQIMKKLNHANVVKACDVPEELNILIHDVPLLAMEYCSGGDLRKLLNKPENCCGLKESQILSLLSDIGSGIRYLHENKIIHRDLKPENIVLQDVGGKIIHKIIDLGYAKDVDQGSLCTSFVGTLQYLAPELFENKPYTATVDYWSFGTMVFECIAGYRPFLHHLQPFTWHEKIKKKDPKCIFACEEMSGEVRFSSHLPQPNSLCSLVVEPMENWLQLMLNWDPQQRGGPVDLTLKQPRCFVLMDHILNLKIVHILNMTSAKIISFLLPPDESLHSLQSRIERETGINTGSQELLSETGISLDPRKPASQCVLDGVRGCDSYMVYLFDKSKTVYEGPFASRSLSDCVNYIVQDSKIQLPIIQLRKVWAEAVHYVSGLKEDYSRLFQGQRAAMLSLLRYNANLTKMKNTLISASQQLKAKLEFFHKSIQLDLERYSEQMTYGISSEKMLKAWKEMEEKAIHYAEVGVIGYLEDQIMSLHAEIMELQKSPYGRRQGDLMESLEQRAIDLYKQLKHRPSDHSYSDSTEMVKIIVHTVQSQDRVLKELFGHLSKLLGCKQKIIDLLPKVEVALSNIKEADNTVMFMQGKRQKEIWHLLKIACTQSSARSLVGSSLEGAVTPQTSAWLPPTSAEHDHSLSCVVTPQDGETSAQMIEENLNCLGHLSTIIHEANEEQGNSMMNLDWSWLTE

[8] = biological target: Platelet-derived growth factor receptor beta (Homo sapiens) (UniProt P09619); test: Inhibition of human PDGFRbeta (557 to end residues) assessed as residual activity at 1 uM using poly(Glu, Tyr) 4:1 as substrate measured after 40 mins in presence of [gamma33P]ATP by scintillation counting method relative to control; how it was run: as §1
Platelet-derived growth factor receptor beta (Homo sapiens), sequence (P09619 whole entry): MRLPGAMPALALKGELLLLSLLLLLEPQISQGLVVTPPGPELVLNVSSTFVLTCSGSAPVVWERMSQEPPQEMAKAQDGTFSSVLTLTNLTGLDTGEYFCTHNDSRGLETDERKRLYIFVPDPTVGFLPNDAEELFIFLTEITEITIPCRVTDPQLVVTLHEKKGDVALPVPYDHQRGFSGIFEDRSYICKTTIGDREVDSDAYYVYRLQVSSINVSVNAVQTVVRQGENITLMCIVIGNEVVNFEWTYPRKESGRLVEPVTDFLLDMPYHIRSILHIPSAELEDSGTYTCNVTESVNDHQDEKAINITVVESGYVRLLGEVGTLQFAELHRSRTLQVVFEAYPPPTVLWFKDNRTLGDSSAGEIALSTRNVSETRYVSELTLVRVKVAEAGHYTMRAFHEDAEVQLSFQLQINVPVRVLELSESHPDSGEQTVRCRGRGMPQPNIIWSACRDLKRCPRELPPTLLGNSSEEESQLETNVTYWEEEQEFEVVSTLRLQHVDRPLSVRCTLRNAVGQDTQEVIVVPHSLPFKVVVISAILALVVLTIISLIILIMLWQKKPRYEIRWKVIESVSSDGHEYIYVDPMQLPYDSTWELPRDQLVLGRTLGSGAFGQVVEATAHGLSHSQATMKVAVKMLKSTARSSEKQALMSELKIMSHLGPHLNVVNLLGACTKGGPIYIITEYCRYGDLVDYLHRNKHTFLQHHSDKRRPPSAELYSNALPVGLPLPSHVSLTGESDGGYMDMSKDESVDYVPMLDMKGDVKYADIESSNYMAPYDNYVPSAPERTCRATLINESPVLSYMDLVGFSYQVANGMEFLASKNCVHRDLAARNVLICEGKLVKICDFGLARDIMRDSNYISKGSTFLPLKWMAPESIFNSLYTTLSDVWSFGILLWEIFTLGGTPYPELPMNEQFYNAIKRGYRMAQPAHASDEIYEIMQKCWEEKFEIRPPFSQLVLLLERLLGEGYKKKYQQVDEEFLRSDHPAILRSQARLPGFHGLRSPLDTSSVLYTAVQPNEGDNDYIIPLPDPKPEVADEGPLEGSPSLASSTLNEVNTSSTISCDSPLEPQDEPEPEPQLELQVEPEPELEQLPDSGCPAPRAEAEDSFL

Homo sapiens = species on record: Homo sapiens; test: Inhibition of human full length recombinant CDK1/CyclinB assessed as residual activity at 1 uM using histone H1 as substrate incubated for 40 mins in presence of [gamma 33P]-ATP by radiometric scintillation counting assay relative to control; how it was run: as §1
[9] = Toxicity in wild-type Zebrafish embryos assessed as effect on ordinary heartbeat at 0.05 to 30 uM measured upto 120 hrs; parameters: species or system Danio rerio; conditions: in vivo, dose 0.05-30 µM; how it was run: as §2
[10] = biological target: Phosphatidylinositol 4,5-bisphosphate 3-kinase catalytic subunit gamma isoform (Homo sapiens) (UniProt P48736); test: Inhibition of human full length PI3Kgamma assessed as residual activity at 1 uM using phosphatidylinositol-4, 5-bisphosphate as substrate incubated for 40 mins in presence of ATP by HTRF assay relative to control
Phosphatidylinositol 4,5-bisphosphate 3-kinase catalytic subunit gamma isoform (Homo sapiens), sequence (P48736 whole entry, looked up, canonical isoform): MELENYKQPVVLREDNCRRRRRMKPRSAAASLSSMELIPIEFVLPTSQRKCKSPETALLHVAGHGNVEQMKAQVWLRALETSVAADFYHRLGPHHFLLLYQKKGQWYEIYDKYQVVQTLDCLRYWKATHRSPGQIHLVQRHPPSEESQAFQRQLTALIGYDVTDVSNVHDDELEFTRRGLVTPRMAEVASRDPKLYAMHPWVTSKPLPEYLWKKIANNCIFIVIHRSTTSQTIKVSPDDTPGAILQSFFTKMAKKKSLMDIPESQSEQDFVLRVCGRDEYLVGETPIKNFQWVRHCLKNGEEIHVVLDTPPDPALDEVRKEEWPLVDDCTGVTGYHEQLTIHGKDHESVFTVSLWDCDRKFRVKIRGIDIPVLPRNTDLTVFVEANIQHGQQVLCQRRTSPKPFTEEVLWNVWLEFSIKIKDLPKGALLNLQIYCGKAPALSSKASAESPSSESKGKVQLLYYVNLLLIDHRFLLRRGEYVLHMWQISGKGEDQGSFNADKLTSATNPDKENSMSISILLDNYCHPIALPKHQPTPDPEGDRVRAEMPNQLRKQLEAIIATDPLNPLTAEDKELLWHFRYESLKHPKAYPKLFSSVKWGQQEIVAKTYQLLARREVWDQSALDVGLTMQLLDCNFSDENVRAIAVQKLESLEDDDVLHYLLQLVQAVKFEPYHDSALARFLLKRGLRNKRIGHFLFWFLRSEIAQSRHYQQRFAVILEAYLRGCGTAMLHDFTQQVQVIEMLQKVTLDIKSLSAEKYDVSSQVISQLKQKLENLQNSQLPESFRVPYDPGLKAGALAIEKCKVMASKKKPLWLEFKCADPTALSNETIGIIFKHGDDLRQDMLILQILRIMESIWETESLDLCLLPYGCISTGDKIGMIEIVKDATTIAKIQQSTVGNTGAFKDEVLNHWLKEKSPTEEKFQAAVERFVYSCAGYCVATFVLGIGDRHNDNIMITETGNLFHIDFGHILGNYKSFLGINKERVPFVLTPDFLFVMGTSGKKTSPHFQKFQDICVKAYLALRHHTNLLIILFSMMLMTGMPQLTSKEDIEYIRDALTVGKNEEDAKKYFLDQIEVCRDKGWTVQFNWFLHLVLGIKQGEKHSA

O=S(=O)(N[C@@H](CO)Cc1c[nH]c2ccccc12)c1ccc(-c2ccnc3[nH]ccc23)cc1
Activity [1]: > 75% | Activity [2]: > 75% | Activity [3]: Non-Toxic | Activity [4]: > 75% | Activity [5]: > 75% | Activity [6]: 4% | Activity [7]: < 75% | Activity [8]: > 75% | Activity (Homo sapiens): > 75% | Activity [9]: Non-Toxic | Activity [10]: > 75%
